Consider 1 compound from ChEMBL document CHEMBL4316597, “Design, Synthesis, and Biological Evaluation of Itaconic Acid Derivatives as Potential Anti-Influenza Agents” (J Med Chem, 2019).

Data set [1] has as its system Influenza A virus. In words: Antiviral activity against Influenza A virus (A/WSN/33) infected in MDCK cells at 1 uM added at 3 hrs to 9 hrs post infection and measured after 9 hrs by plaque assay. The format is functional, organism-based. The settings on record: A/WSN/1933(H1N1). The gist of the method: (§1)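 MDCK monolayers exposed to compound (1 or 10 μM) over windows of −3, −1, 0, 3 or 6 to 9 h pi. A/WSN/33 adsorbed at MOI 0.1 from −1 to 0 h, then removed with a PBS wash. Supernatant taken at 9 h pi and titred by plaque assay, normalised to virus-only (100%). Average of three independent experiments.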

Data set [2] relates to Influenza A virus. In words: Antiviral activity against Influenza A virus (A/WSN/33) infected in MDCK cells at 1 uM added at -1 hrs to 9 hrs post infection and measured after 9 hrs by plaque assay. The format is functional, organism-based. To be noted: A/WSN/1933(H1N1). The gist of the method:
as §1

Data set [3] is described as follows: Selectivity ratio of CC50 for MDCK cells to EC50 for Influenza A virus (A/WSN/33). The format is toxicity. The settings on record: dog, read-out: Ratio CC50/EC50. The gist of the method: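 SI is calculated as CC50 (MDCK, 72 h MTT) divided by EC50 (72 h crystal-violet CPE assay in MDCK).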
Data set [4] deals with Influenza A virus. The data set is described as follows: Inhibition of viral protein sub-cellular distribution in Influenza A virus (A/WSN/33) infected in MDCK cells assessed as reduction in M1 protein distribution to cytoplasm at 1 uM measured after 9 hrs post infection by IF-staining based microscopy. The format is functional, organism-based. The settings on record: A/WSN/1933(H1N1). The gist of the method:
(§2)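 MDCK cells grown on coverslips (2 × 10^5/well, 16 h), infected at MOI 0.1 for 1 h, washed, then kept in E0 with test compound (1 or 10 μM) or LMB 10 nM; DMSO 0.05% as mock. Fixed at 9 h pi in 4% paraformaldehyde and immunostained for M1, NP, NS2 or PA (1:50), with Hoechst nuclear stain. Viewed by confocal microscopy at 63×. NP nuclear/cytoplasmic intensity ratio quantified; three independent experiments.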

The subject of data set [5] is Enterovirus A71. In words: Antiviral activity against Enterovirus A71 TW/4643/1998 infected in human RD cells after 72 hrs by crystal violet-staining based assay. The format is functional, organism-based. The settings on record: Enterovirus A, TW/4643/1998, RD. The gist of the method: (§3)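 Cells seeded at 2 × 10^4/well in E10 (DMEM, 10% FBS), 16–24 h at 37 °C/5% CO2, washed with DPBS, then infected at nine-fold TCID50 with or without serial compound concentrations. Influenza is run in MDCK and enterovirus/rhinovirus in RD. Incubated 72 h, fixed in 4% paraformaldehyde, stained with 0.1% crystal violet, and read for cell density. EC50 = 50% CPE inhibition by Reed–Muench; mean ± S.D. of at least three runs.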

Data set [6] can be described thus: Selectivity ratio of CC50 for MDCK cells to EC50 for pandemic Influenza A virus A/TW/2235/09 (H1N1) SO4. The format is toxicity. The settings on record: dog, read-out: Ratio CC50/EC50. The gist of the method: (§4)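 MDCK cells (2 × 10^4/well, E10, 16–24 h) infected at nine-fold TCID50 with compound for 72 h, 37 °C, 5% CO2. Cells were fixed in 4% paraformaldehyde and stained with crystal violet; EC50 is from Reed–Muench. For CC50, cells had compound alone for 72 h, then MTT 3 h, DMSO, A570, Reed–Muench. SI = CC50/EC50; three independent experiments.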

Data set [7] relates to MDCK. The data set is described as follows: Inhibition of CRM1 in MDCK cells infected with Influenza A virus (A/WSN/33) assessed as reduction in CRM1-mediated viral protein nuclear export by measuring reduction in NP protein distribution to cytoplasm at 1 uM measured after 9 hrs post infection by IF-staining based microscopy. The format is cell-based. The settings on record: Canis lupus familiaris. The gist of the method:
as §2

A short description of data set [8]: Selectivity ratio of CC50 for human RD cells to EC50 for Enterovirus A71 TW/4643/1998. The format is toxicity. To be noted: read-out: Ratio CC50/EC50. The method in brief: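 RD cells (2 × 10^4/well, DMEM 10% FBS, 16–24 h) infected with enterovirus at nine-fold TCID50 with compound, 72 h, 37 °C, 5% CO2. Cells were fixed in 4% paraformaldehyde, stained with 0.1% crystal violet, and EC50 taken by Reed–Muench. CC50 came from 72 h exposure of uninfected RD cells, MTT 3 h, A570, Reed–Muench. SI = CC50/EC50; three independent experiments.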

Data set [9] concerns Influenza A virus. The data set is described as follows: Antiviral activity against Influenza A virus (A/WSN/33) infected in MDCK cells assessed as reduction in virus-induced cytopathic effect after 72 hrs by crystal violet-staining based assay. The format is functional, organism-based. To be noted: A/WSN/1933(H1N1). The gist of the method:
as §3

The test system of data set [10] is Influenza A virus. In words: Antiviral activity against Influenza A virus A/TW/3446/02 (H3N2) infected in MDCK cells after 72 hrs by crystal violet-staining based assay. The format is functional, organism-based. The method in brief:
as §3

A short description of data set [11]: Cytotoxicity against human RD cells assessed as cell death after 72 hrs by MTT assay. The format is cell-based. The method in brief: (§5)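 MDCK or RD cells at 2 × 10^4/well in E10, overnight at 37 °C/5% CO2, DPBS wash, then exposed to graded compound concentrations for 72 h. MTT added for 3 h, formazan dissolved in DMSO, absorbance read at 570 nm. CC50 (50% cell death) by Reed–Muench.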
Background: Formazan colour is commonly taken as a measure of viable cells.

Data set [12] can be described thus: Selectivity ratio of CC50 for MDCK cells to EC50 for Influenza A virus A/TW/3446/02 (H3N2). The format is toxicity. The settings on record: dog, read-out: Ratio CC50/EC50. The method in brief:
as §4

Data set [13] has as its system Enterovirus. In words: Antiviral activity against Rhinovirus 71803 infected in human RD cells after 72 hrs by crystal violet-staining based assay. The format is functional, organism-based. The settings on record: Enterovirus, 71803, RD. The method in brief:
as §3

Data set [14] relates to enterovirus D68. In words: Antiviral activity against Enterovirus D68 TW/2795/2014 clade B3 infected in human RD cells after 72 hrs by crystal violet-staining based assay. The format is functional, organism-based. The settings on record: Enterovirus D, TW/2795/2014 clade B3, RD. The method in brief:
as §3

Data set [15] can be described thus: Cytotoxicity against MDCK cells assessed as cell death after 72 hrs by MTT assay. The settings on record: dog. The format is cell-based, Canis lupus familiaris. The method in brief:
as §5

In data set [16] the test system is Enterovirus. In words: Antiviral activity against Rhinovirus 71903 infected in human RD cells after 72 hrs by crystal violet-staining based assay. The format is functional, organism-based. The settings on record: Enterovirus, 71903, RD. The gist of the method:
as §3

Data set [17] addresses Hemagglutinin (Influenza A virus) (UniProt B4URE7). The data set is described as follows: Inhibition Influenza A virus (A/WSN/33) HA infected in guinea pig RBC assessed as reduction in hemagglutination at serial dilution from 50 uM after 1 hr by HAI assay. To be noted: Influenza A virus (A/WSN/1933(H1N1)). The gist of the method: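 Virus titrated on 0.5% guinea pig RBCs to define 1 HA unit; 4 HA units used. Compound two-fold serially diluted from 50 µM and mixed with virus for 30 min at room temperature, or tested without virus for direct agglutination. 0.5% RBCs then added and agglutination scored after 1 h. DMSO/RBC-only and virus-only controls included.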

In data set [18] the test system is Influenza A virus. In words: Antiviral activity against pandemic Influenza A virus A/TW/2235/09 (H1N1) SO4 infected in MDCK cells after 72 hrs by crystal violet-staining based assay. The format is functional, organism-based. To be noted: A/TW/2235/09 (H1N1) SO4, MDCK. The method in brief:
as §3

Active and inactive are the calls of the source. No cut-off for these calls is given here.

Hemagglutinin (Influenza A virus), sequence (B4URE7 as listed by the source): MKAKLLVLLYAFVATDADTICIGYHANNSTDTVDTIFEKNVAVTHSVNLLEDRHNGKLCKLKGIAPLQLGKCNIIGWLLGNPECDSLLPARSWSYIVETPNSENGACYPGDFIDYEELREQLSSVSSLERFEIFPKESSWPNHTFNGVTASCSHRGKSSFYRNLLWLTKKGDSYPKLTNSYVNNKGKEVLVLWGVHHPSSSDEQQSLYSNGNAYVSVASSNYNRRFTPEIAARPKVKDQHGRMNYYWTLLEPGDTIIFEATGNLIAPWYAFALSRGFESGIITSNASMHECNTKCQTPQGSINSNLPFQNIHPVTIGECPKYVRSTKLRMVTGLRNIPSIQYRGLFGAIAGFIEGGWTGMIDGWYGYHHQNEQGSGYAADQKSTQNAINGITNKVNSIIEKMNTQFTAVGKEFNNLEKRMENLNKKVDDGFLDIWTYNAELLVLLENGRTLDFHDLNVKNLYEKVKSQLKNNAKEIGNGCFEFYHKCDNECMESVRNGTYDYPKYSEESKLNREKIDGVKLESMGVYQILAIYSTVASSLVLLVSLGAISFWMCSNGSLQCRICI

Turning to `C=C(CC(=O)Nc1ccc(C(F)(F)F)cc1F)C(=O)Nc1ccc(C(F)(F)F)cc1F`, the result in [1] and in data set [2] was Active. The selectivity ratio in data set [3] is more than 785; in data set [6], more than 67; in data set [8] it was 1; in data set [12], more than 114. The inhibition result in [4] and in data set [17] was “inactive” throughout. Besides, the EC50 in data set [5] was 6.69 µM; in data set [9], 0.14 µM; in data set [10], 0.96 µM; in [13], more than 50 µM; in data set [14] it was more than 50 µM; in data set [16], more than 50 µM. In addition, the EC50 in [18] came to 1.62 µM. The inhibition result in data set [7] was “Active”. The CC50 at 72 h in [11] is 9.31 µM; in [15] it was more than 110 µM.

A word on the EC50: it is the concentration that produces a half-maximal response. Broadly, the CC50 is the concentration giving 50% cytotoxicity.
